Sampled rows, rich in hits. Any-hit rate of the full collection: about 2.5%.
proKLK7 act – proKLK7 zymogen activators, primary screen, biochemical, fluorescence intensity; Kallikrein-7 (Homo sapiens), P49862; purified proKLK7, EDANS-DABCYL substrate fluorescence; 100% is mature enzyme control, 0% vehicle; activation, % at 7 µM; 370,000 compounds, 0.9% hits; AID 652039, 2013;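 active means activation above the mean of all tested compounds plus 3 SD, computed per campaign excluding outliers beyond control limits, cut at about 13% in these data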
Target sequence (P49862 whole entry, looked up): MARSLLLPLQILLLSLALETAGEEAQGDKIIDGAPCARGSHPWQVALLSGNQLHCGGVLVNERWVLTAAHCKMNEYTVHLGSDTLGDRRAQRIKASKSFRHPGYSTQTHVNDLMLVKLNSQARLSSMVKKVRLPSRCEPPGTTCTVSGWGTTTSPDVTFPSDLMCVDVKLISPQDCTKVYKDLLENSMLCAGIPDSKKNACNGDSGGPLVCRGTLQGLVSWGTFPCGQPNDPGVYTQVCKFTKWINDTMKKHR
NR2E3 ag-1 – NR2E3 agonists in two-hybrid cells, primary screen, cell-based, luminescence, CHO-S, Gal4-NCOR/VP16-NR2E3; Photoreceptor-specific nuclear receptor (Homo sapiens), Q9Y5X4; luciferase; inhibition of corepressor binding, % at 3.98 µM; 360,000 compounds, 0.35% hits; AID 602229, 2012;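 active means inhibition above the mean of all tested compounds plus 3 SD, cut at about 70% in these data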;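 further: 0% = DMSO with NR2E3 transfected cells and 100% = cells lacking NR2E3 construct; higher means lower luciferase signal from less NR2E3 corepressor binding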
Target sequence (Q9Y5X4 whole entry, looked up, the tested form may be a part): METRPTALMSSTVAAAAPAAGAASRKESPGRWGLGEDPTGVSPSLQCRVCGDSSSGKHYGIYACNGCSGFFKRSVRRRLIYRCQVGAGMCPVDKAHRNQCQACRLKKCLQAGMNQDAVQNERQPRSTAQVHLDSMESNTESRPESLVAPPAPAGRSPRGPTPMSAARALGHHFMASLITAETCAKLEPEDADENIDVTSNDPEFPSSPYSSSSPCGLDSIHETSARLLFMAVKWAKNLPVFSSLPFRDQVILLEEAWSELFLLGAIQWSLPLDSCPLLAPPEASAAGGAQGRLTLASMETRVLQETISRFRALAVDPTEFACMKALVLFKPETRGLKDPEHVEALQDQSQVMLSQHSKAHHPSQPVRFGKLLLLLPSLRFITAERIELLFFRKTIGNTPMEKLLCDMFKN
ADAM17 inh – ADAM17 inhibitors, primary screen, biochemical, QFRET | 370,000 compounds, 0.83% hits | AID 720648, 2013 | inhibition, % at 6.95 µM | recombinant ADAM17, EDANS/DABCYL FRET peptide cleavage;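 active means inhibition above the mean of compounds lying between control limits plus 3 SD, set per campaign, cut at about 8.5% in these data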;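 further: 0% = DMSO-only wells as the low control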
GASC-1 inh – inhibitors of GASC-1 histone demethylase, primary screen, biochemical, fluorescence, DELFIA europium. inhibition, % at 2.35 µM. AID 2099, 2009. GST-JMJD2C(1-420) H3K9me3 demethylation. 330,000 compounds, 0.069% hits;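 active means more than half of a compound's replicate wells show inhibition beyond 50%, single wells judged on their own value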;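 further: signal counts dimethyl H3K9 product captured on neutravidin plate; 0% = median of DMSO wells and 100% = 0.3 times that DMSO median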
NR2E3 ag-2 – inhibitors of NR2E3-RetCOR corepressor binding, primary screen, NR2E3 agonist project, biochemical, TR-FRET, GST-NR2E3, biotin-RetCOR; 320,000 compounds, 0.12% hits; AID 2300, 2010; 1536-well; inhibition of corepressor binding, % at 4.78 µM;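 active means percent inhibition above the cutoff of mean plus 3 SD of all tested compounds, set per screening campaign, cut at about 20% in these data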;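 further: 0% = DMSO wells and 100% = biotin wells as full block of FRET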
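System: GST-tagged NR2E3 plus biotinylated RetCOR corepressor; Buffer or medium: pH 7.5 Tris-based buffer; Probe or stimulus: RetCOR corepressor, biotinylated, 7 nM; Doses: compound at 4.8 µM, single dose; Schedule: 5 h incubation at 4 °C; Technique: time-resolved FRET; Evaluation: percent inhibition of TR-FRET ratio; Replication: one well per compound, singlicate testing.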
ADAM10 inh – human ADAM10 inhibitors, primary screen, biochemical, QFRET, HTS; Disintegrin and metalloproteinase domain-containing protein 10 (Homo sapiens), O14672; recombinant ADAM10, EDANS/DABCYL FRET peptide cleavage, 3 h; inhibition, % at 7 µM; 370,000 compounds, 0.62% hits; AID 720582, 2013;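 active means inhibition above a per-campaign cutoff equal to the mean of compounds falling between control-based bounds plus 3 SD, cut at about 20% in these data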;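 further: 0% = DMSO wells while the 100% control is not disclosed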
ADAM10 ctr – ADAM10 inhibitors, counter-screen for ADAM17 exosite inhibitor project, biochemical, FRET, human ADAM10; shares compounds with ADAM17 inh; recombinant ADAM10, EDANS/DABCYL FRET peptide cleavage, 3 h; inhibition, % at 6.95 µM; 2,900 compounds, 47% hits; AID 743256, 2014;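 active means mean inhibition over the triplicate runs exceeds the activity threshold set in the earlier primary screen, cut at about 20% in these data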;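 further: 0% = DMSO wells and 100% = marimastat wells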
ADAM17 confirm – ADAM17 inhibitors, hit retest, confirmation, biochemical, QFRET peptide cleavage. shares compounds with ADAM17 inh. recombinant ADAM17, EDANS/DABCYL QFRET peptide cleavage. inhibition, % at 6.95 µM. 2,900 compounds, 65% hits;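 active means mean inhibition across replicates above the hit cutoff set in the primary screen, cut at about 8.5% in these data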;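 further: 0% = DMSO wells and 100% = marimastat wells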
An asterisk follows results filed as active; nt = no result given.

SMILES | proKLK7 act | NR2E3 ag-1 | ADAM17 inh | GASC-1 inh | NR2E3 ag-2 | ADAM10 inh | ADAM10 ctr | ADAM17 confirm
O=C(Nc1ccc(Cl)cc1)N1CCCN(Cc2ccc(F)cc2)C1 | 0 | 4 | 10* | -2 | 4 | 7 | 13 | 11*
OC(COc1ccc(OCc2ccccc2)cc1)CN1CCOCC1 (stereo not drawn) | 0 | -6 | 10* | 2 | 2 | 10 | 6 | 4
COc1ccc(S(=O)(=O)N2CCCOC2CNC(=O)C(=O)NCCO)cc1 (stereo not drawn) | 0 | -19 | 10.0* | nt | nt | 5 | 7 | 9.4*
Cc1ccc(S(=O)(=O)N(CC(=O)Nc2ccc(C)cc2C)C(=O)N2CCN(C)CC2)cc1 | 1 | -5 | -4 | -14 | -5 | -8 | nt | nt
CC(C)(Oc1ccc(Cl)cc1)C(=O)NNC(=O)c1ccc(Br)o1 | 0 | -29 | -5 | 9 | nt | -12 | nt | nt
CCC(C(=O)Nc1cccc(S(=O)(=O)N(C)c2ccccc2)c1)c1ccccc1 (stereo not drawn) | 0 | -3 | 9.3* | 8 | 5 | 18 | 17 | 8.7*
CCN(CC)c1nc2cc(C)ccc2cc1/C=C(\C#N)C(N)=O | 2 | -3 | -13 | -16 | 5 | -52 | nt | nt
CC(C)(C)c1ccc(OCCC(=O)OCC(=O)N2c3ccccc3NC(=O)C2(C)C)cc1 | 0 | -26 | 11* | -1 | -6 | 5 | 39* | 16*
C[n+]1ccc2[nH]c3ccccc3c2c1 | 1 | -9 | -13 | nt | nt | -52 | nt | nt
CSc1ccc(CN(C)C(=O)CN2C(=O)NC3(CCCC3)C2=O)cc1 | 0 | 8 | -11 | 0 | -1 | -3 | nt | nt
COc1ccccc1NC(=O)c1c([N+](=O)[O-])c(C(C)(C)C)nn1C | 0 | -13 | 8.6* | 2 | 0 | 2 | 0 | 2
COc1cc(NC(=S)NC(=O)c2ccccc2F)ccc1NC(=O)c1ccco1 | 0 | -32 | -3 | -23 | -2 | -5 | nt | nt
OC(COc1ccc(-c2ccccc2)cc1)CN1CCOCC1 (stereo not drawn) | nt | nt | nt | 5 | -4 | nt | nt | nt
O=C(Nc1ccccc1)N1CCN(Cc2ccc(Cl)cc2)CC1 | 0 | -7 | 0 | 8 | 1 | 10 | nt | nt
COc1ccc2[nH]c3c(=O)n(CCCCC(=O)NCCC(C)C)c(=S)[nH]c3c2c1 | 0 | -10 | -9 | -16 | -3 | -31 | nt | nt
CCOC(=O)c1sc(SC)c(C(C)=O)c1C | 0 | 1 | -1 | -7 | -1 | 5 | nt | nt
O=C(NCCCN1CCOCC1)c1cccc(S(=O)(=O)Nc2cc(Cl)ccc2Cl)c1 | 0 | -3 | -1 | -27 | 4 | 0 | nt | nt
Cc1ccc(S(=O)(=O)Nc2cc(=O)[nH]c(SCc3ccc(Cl)cc3)n2)cc1 | 0 | -12 | 12* | -11 | -1 | 16 | 20* | 17*
COc1ccc(Cc2nnc(SCC(=O)Nc3ccc(C)cc3)n(N)c2=O)cc1 | 1 | -9 | 9.8* | 2 | 2 | 7 | 1 | 1
COc1cccc(NC(=O)CSc2nnc(Cc3ccc(C)cc3)c(=O)n2N)c1 | 0 | 18 | 1 | -1 | -1 | 7 | nt | nt
COC(=O)c1ccccc1NC(=O)CSc1nc(Nc2ccccc2)nc(N2CCOCC2)n1 | 0 | 30 | 8.7* | 2 | 1 | 18 | 16 | 9.1*
COc1cc(/C=C(\C#N)c2ccccn2)ccc1OCc1ccccc1 | 0 | -36 | 9.4* | -2 | 0 | 0 | 9 | 16*
COc1ccc(N2CCN(S(=O)(=O)c3c(C)noc3/C=C/N(C)C)CC2)cc1 | 0 | -14 | -4 | 13 | -1 | -3 | nt | nt
CCCCNC(=O)C(NC(=O)c1ccc2ccccc2c1)C(=O)c1ccccc1 (stereo not drawn) | 0 | nt | -2 | nt | nt | -8 | nt | nt
O=C(O)c1ccccc1C(=O)Nc1cc(C(F)(F)F)ccc1N1CCCC1 | 1 | 0 | 10* | 0 | 1 | 2 | 8 | 4
SMILES | proKLK7 act | NR2E3 ag-1 | ADAM17 inh | GASC-1 inh | NR2E3 ag-2 | ADAM10 inh | ADAM10 ctr | ADAM17 confirm
COC(=O)c1ccc(N(CC(=O)NC2CCCCC2)C(=O)CNC(=O)c2ccco2)cc1 | 0 | -9 | -4 | -3 | 1 | -6 | nt | nt
CC(=O)c1cccc(NC(=O)C(OC(=O)c2cccc(S(=O)(=O)N(C)c3ccccc3)c2)c2ccccc2)c1 (stereo not drawn) | -1 | -1 | 9.1* | 0 | 0 | 15 | 24* | 12*
Nc1nc(N(Cc2ccccc2)Cc2ccccc2)nc(C(F)(F)F)n1 | -1 | -22 | 9.1* | 14 | 3 | 17 | 9 | 8.9*
COc1ccccc1N(CC(=O)NCc1ccco1)S(=O)(=O)c1ccc(C)cc1 | 0 | -8 | -2 | 3 | 4 | -7 | nt | nt
COc1ccc(N(C)S(=O)(=O)c2cccc(C(=O)OC(C(=O)Nc3cc(C)cc(C)c3)c3ccccc3)c2)cc1 (stereo not drawn) | 0 | 5 | 8.6* | 2 | 1 | 16 | 19 | 13*
CC(C)Nc1nc(NC(C)C)nc(N(C#N)CCOc2ccc(Cl)cc2Cl)n1 | 0 | -8 | 9.3* | -1 | 0 | 13 | 19 | 13*
Cc1ccc(S(=O)(=O)N2CCCc3cc(NC(=O)c4c(F)cccc4F)ccc32)cc1 | 1 | 25 | 12* | 0 | -2 | 17 | 27* | 14*
CCc1ccccc1Nc1cc(C(=O)NCc2ccccn2)c2ccccc2n1 | 1 | -7 | 9.0* | -1 | 1 | 18 | -2 | 8
C[C@H](CO)N1C[C@H](C)[C@@H](CN(C)S(=O)(=O)c2ccccc2)Oc2c(NC(=O)c3ccncc3)cccc2C1=O | 0 | -12 | 11* | 2 | nt | 4 | 2 | 6

Screening results deposited in PubChem by several laboratories.
